Screens deposited in PubChem BioAssay by several laboratories.
GSTO1 inh – inhibitors of recombinant GSTO1, primary screen, counter-screen for RBBP9 inhibitor project, biochemical, fluorescence polarization; activity-based probe fluorescence polarization; inhibition, % at 5.96 µM; hit rate 1.1% among 300,000; AID 1974, 2009;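 active = inhibition above the campaign mean inhibition plus 3 SD, cut at about 35% in these data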;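 also: 0% = GSTO1-1 with DMSO and 100% = wells lacking GSTO1-1 enzyme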
Target sequence (P78417 whole entry, looked up): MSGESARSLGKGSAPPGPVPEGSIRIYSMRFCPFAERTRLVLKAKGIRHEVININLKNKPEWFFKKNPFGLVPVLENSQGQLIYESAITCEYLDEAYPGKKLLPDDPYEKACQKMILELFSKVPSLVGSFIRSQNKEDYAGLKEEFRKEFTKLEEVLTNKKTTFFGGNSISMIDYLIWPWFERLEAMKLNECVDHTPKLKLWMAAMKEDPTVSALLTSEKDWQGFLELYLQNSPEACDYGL
PP5 primary – PP5 phosphatase inhibitors, primary screen, biochemical, fluorescence. Serine/threonine-protein phosphatase 5 (Homo sapiens), P53041. hit rate 0.18% among 320,000. AID 1987, 2009. purified PP5c, OMFP substrate fluorescence. inhibition, % at 6.7 µM;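 active = inhibition above the campaign's mean inhibition across all tested compounds plus 3 SD, cut at about 9.5% in these data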;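 also: 0% = DMSO only and 100% = 100 µM cantharidin control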
PP1 counter – PP1-alpha phosphatase inhibitors, primary screen, counter-screen for PP5 inhibitor project, biochemical, fluorescence, OMFP substrate, single point | Serine/threonine-protein phosphatase PP1-alpha catalytic subunit (Homo sapiens), P62136 | hit rate 0.9% among 320,000 | purified PP1alpha | inhibition, % at 6.7 µM;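 active = inhibition above the mean inhibition of all tested compounds plus 3 SD, computed separately for each screening campaign, cut at about 15% in these data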
Apaf1 inhib – inhibitors of human Apaf-1 apoptosome, primary screen, biochemical, DEVD-Rh110 fluorescence, uHTS | Apoptotic protease-activating factor 1 (Homo sapiens), O14727 | AID 489030, 2010 | reconstituted apoptosome caspase-3 activity | hit rate 0.71% among 330,000 | inhibition, % at 20 µM; active = inhibition of at least 40% at 20 µM;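 also: plate controls were DMSO wells for no effect and DEVD-CHO caspase inhibitor wells for full effect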
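Medium: Hepes buffer, pH 7.5 / System: biochemical Apaf-1 apoptosome reconstitution / Measured by: Rh110 fluorescence, excitation 480 nm, emission 540 nm / Times: compound with Apaf-1, dATP, procaspase-3 30 min, then 50 min reaction, room temperature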
TDP2 absorb – human TDP2 enzyme inhibitors, primary screen, biochemical, epi absorbance, recombinant enzyme; Tyrosyl-DNA phosphodiesterase 2 (Homo sapiens), O95551; T5PNP hydrolysis, p-nitrophenol absorbance 415 nm; inhibition, % at 12.8 µM; hit rate 0.34% among 370,000;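 active = inhibition above the mean of all tested compounds plus 3 SD, set per campaign, cut at about 25% in these data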;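 also: 0% = DMSO with enzyme and 100% = buffer with substrate but no TDP2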
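Assay system: Recombinant human TDP2 | Quantity: 120 nM TDP2 per well | Incubation: 2 h at 37 °C | Signal: Epi absorbance | Evaluation: Percent inhibition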
GSTO1 confirm – GSTO1 inhibitor hit confirmation, counter-screen for RBBP9 inhibitor project, biochemical, fluorescence polarization, triplicate. shares compounds with GSTO1 inh. recombinant GSTO1, probe fluorescence polarization. hit rate 54% among 2,400. inhibition, % at 5.96 µM;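 active = inhibition above the primary screen's cutoff, its mean inhibition plus 3 SD, cut at about 35% in these data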;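 also: loss of polarization as inhibitors block binding of rhodamine sulfonate ester activity probe; 0% = GSTO1 with DMSO and 100% = wells lacking GSTO1 enzyme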
The depositor's hits bear a star; . = no result given. Hits are enriched below; roughly 2.1% of the tested compounds scored in any of these assays.

SMILES	GSTO1 inh	PP5 primary	PP1 counter	Apaf1 inhib	TDP2 absorb	GSTO1 confirm
Cc1[nH][nH]c(=O)c1C(c1ccc(O)c([N+](=O)[O-])c1)c1c(C)[nH][nH]c1=O	27	4	-3	8	13	.
COc1cc(OC)c(C2Nc3cccc4cccc(c34)N2)c(OC)c1	.	.	.	39	11	.
C#CCN(C[C@H]1[C@H](OC(=O)NCCCCCC)[C@H](OC(=O)NCCCCCC)CN(C(=O)OC(C)C)N1C(=O)OC(C)C)S(=O)(=O)c1ccc(C)cc1	.	.	.	.	-4	.
Cc1ccc(S(=O)(=O)N2[C@@H](c3ccc(F)cc3)C(C(=O)O)=CC[C@H]2c2ccc(Cl)cc2)cc1	-150	-2	11	26	-4	.
COC(=O)c1cc2c(c3c4cc(F)ccc4n(S(=O)(=O)c4ccccc4)c13)C(=O)N(Cc1ccc(C(F)(F)F)cc1)C2	.	.	.	.	1	.
O=C(OCC(=O)c1ccc[nH]1)c1ccc([N+](=O)[O-])cc1	.	1	-1	9	6	.
COC(=O)[C@]12C[C@H](CC(=O)N3CCOCC3)C(=O)N(Cc3cccc4ccccc34)C1=C[C@H](C(C)(C)C)O[C@@H]2C	.	.	.	.	8	.
N#Cc1ccc(/C=C2\CC3(OC(=O)C4CCCC4)CCCN2C3)cc1 (centres undefined)	.	.	.	.	1	.
COc1ccc(C(=O)OCCN(C)C2CN(Cc3cn(Cc4ccccc4Cl)nn3)S(=O)(=O)C2)cc1OC (centres undefined)	.	.	.	.	4	.
O=C1C=C(NCCN2CCOCC2)C(=O)c2cnccc21	84*	1	2	.	.	82*
COc1c(C)cc(C(O)c2ncc(-c3ccccc3)[nH]2)cc1C (centres undefined)	.	.	.	.	3	.
Oc1ccc(-c2csc(-c3cccnc3)n2)cc1O	59*	2	-3	-11	-16	6
Cc1ccc(NC(=O)COC(=O)CCc2ccc(S(=O)(=O)N3CCOCC3)cc2)cc1F	40*	3	-1	7	3	4
NS(=O)(=O)c1ccc(NC(=O)Nc2ccccc2)cc1	2	-2	-6	-10	5	.
CN1c2ccccc2N(C)C1(C)c1ccccc1	50*	0	0	.	10	7
O=C1C(Cl)=C(Nc2ccc(O)cc2)C(=O)c2ccccc21	90*	1	2	26	14	92*
C=C(C)C(=O)Nc1ccc2c(c1)OCCOCCOCCO2	-1	-2	17*	-447	-1	.
Oc1ccc(CNc2ccccc2Br)c2cccnc12	.	.	.	.	-6	.
COc1cc(NC(=O)c2onc(C)c2Cl)cc(OC)c1OC	3	0	0	2	15	.
Cc1cc(O)c(-c2cc(O)c(C)cc2O)cc1O	82*	3	-1	3	18	8
CC(CCc1ccccc1)NC(=O)COC(=O)C1CCC(C(C)(C)C)CC1 (centres undefined)	42*	1	1	31	-1	31
O=C1CC(c2ccccc2)CC(O)=C1C=Nc1ccc(O)cc1 (centres undefined)	56*	3	-1	24	0	6
CC12CCC(c3c(CO)nn(-c4ccccc4)c31)C2(C)C (centres undefined)	8	1	1	10	1	.
C[C@H]1[C@H](NC(=O)c2ccc(C(C)(C)C)cc2)CC[C@@]23CCCN2C(=O)CCC[C@@H]13	.	.	.	.	4	.
Cn1c(=O)c(C(=O)NNC(=O)c2ccccc2Cl)c(O)c2ccccc21	4	-4	8	1	2	.
CC(OC(=O)c1cc(O)c2ccccc2c1O)C(=O)Nc1ccc(C(N)=O)cc1 (centres undefined)	48*	1	-3	49*	47*	56*
Cc1ccccc1NC(=O)C(Cl)=C(Cl)Cl	44*	2	-3	5	13	24
